# Most compounds without a hit are left out; they make up all but 1.8% or so of the library.
# SIAE inh = human SIAE inhibitors, primary screen, biochemical, fluorescence polarization, FP-Rh probe, 1536-well HTS. Sialate O-acetylesterase (Homo sapiens), Q9HAT2. AID 1053197, 2014. inhibition, % at 9.66 µM. SIAE FP-Rh probe binding. 370,000 tested, 0.69% active;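 active means inhibition above a cutoff: mean of compounds within the control limits plus 3 SD of those, cut at about 17% in these data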;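 further: 0% = plate median of compound wells and 100% = probe without SIAE protein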
# Target sequence (Q9HAT2 whole entry, looked up): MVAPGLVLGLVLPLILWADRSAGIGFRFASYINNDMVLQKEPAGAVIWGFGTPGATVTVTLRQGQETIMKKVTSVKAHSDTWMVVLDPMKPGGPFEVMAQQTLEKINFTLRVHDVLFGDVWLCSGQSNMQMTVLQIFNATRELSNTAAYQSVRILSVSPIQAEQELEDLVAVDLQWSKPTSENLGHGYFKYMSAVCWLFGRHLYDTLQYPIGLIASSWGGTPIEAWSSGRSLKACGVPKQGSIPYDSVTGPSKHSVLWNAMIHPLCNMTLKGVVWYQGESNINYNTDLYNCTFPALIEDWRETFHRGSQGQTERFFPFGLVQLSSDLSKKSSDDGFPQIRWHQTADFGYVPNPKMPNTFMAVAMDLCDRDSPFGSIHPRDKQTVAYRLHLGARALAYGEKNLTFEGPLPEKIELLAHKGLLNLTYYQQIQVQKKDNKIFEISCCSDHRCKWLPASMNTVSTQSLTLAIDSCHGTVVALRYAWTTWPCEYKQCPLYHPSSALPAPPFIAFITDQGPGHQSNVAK
# TCR-CD3 inh = inhibitors of human TCR-CD3 interaction, primary screen, biochemical, fluorescence, TAMRA-labeled TCR probe | T-cell receptor (TCR) | inhibition, % at 9.4 µM | 360,000 tested, 0.37% active | AID 651800, 2012; in the data active means inhibition above about 19%;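 further: recombinant mutant TCR 2C K166C tagged with TAMRA read by polarization; 0% = receptor in buffer alone and 100% = receptor with positive control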
# ABHD4 inh = ABHD4 inhibitors, primary screen, biochemical, fluorescence polarization, mouse | (Lyso)-N-acylphosphatidylethanolamine lipase (Mus musculus), Q8VD66 | purified mABHD4, FP-Rh probe fluorescence polarization | inhibition, % at 8.92 µM | 370,000 tested, 0.54% active | AID 720543, 2013;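 active means inhibition exceeding the mean over every tested compound plus 3 SD, cut at about 30% in these data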;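 further: 0% = plate median of compound wells and 100% = S159A mutant with DMSO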
#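 Assay system: wild-type mouse ABHD4 protein; compound: single nominal dose of 8.92 µM, 0.89% DMSO final; schedule: 45 min + 60 min at 25 °C; measured by: FP readout, ex 525 nm / em 598 nm; evaluation: % inhibition of FP-Rh probe binding versus controls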
# HTRA1 inh = HTRA1 serine protease inhibitors, primary screen, biochemical, fluorescence polarization, HTS. Q92743. recombinant HTRA1, FP-rhodamine activity-based probe. inhibition, % at 5.96 µM. 340,000 tested, 0.5% active. AID 504803, 2011; in the data active means inhibition above about 36%;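 further: 0% = enzyme with DMSO and 100% = wells lacking enzyme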
# ARNT-TACC3 inh = disruptors of ARNT/TACC3 protein interaction, primary screen, biochemical, AlphaScreen, single concentration | Transforming acidic coiled-coil-containing protein 3 (Homo sapiens), Q9Y6A5 | AlphaScreen His-ARNT PAS-B/GST-TACC3 binding, luminescence; TACC3 fragment carries E629A point mutation | inhibition, % at 9.99 µM | 390,000 tested, 0.66% active | AID 623870, 2012;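 active means mean inhibition of replicates at least 50% and at least half of replicates each reaching 50%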;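 further: 0% = complete ARNT plus TACC3 wells and 100% = ARNT alone without TACC3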
# SIAE confirm = human SIAE inhibitors, retest, confirmation, biochemical, fluorescence polarization, FP-Rh probe, triplicate | shares compounds with SIAE inh | SIAE FP-Rh activity-based probe | inhibition, % at 9.66 µM | 2,300 tested, 13% active | AID 1117263, 2014;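 active means mean inhibition of the replicates above the hit cutoff set in the primary screen, cut at about 17% in these data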;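 further: 0% = SIAE with DMSO and probe and 100% = probe without SIAE; inhibitors lower polarization as more probe stays unbound to SIAE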
# Numbers without * were called inactive; . = no result given.
SMILES,SIAE inh,TCR-CD3 inh,ABHD4 inh,HTRA1 inh,ARNT-TACC3 inh,SIAE confirm
C[C@@H]1CN([C@@H](C)CO)C(=O)c2cc(NC(=O)Nc3ccc4c(c3)OCO4)ccc2O[C@@H]1CN(C)Cc1ccc(-c2ccccc2)cc1,.,.,.,.,15,.
CCOC(=O)c1c(C)[nH]c(C)c1S(=O)(=O)N1CCN(c2ccc(F)cc2)CC1,19*,-6,1,-4,-1,3
NS(=O)(=O)c1ccc(NC(=S)NC(=O)/C=C/c2ccco2)cc1,19*,2,29,2,6,-10
COCCNC(=O)C[C@@H]1CC[C@H](NC(=O)NC2CCCCC2)[C@@H](CO)O1,.,.,.,.,-12,.
CN(/N=C/c1ccc(O)cc1O)c1nc(-c2ccccc2)cc(-c2ccccc2)n1,20*,-5,1,18,3,6
CC(C)N1CCC(C)(C(=O)Nc2ccc(-n3cccc3)cc2)C1 (configuration not stated),17*,-7,1,.,.,-4
CC=Cc1ccc2n(c1=O)C[C@H]1[C@H](CO)[C@@H](C(=O)NCC)[C@@H]2N1C(C)=O (mixture of isomers),.,.,.,.,0,.
CN1CCC(N2CCN(C3CN(CCc4ccccc4)S(=O)(=O)C3)CC2)CC1 (configuration not stated),-7,6,4,.,.,.
CCCNC(=O)C[C@@H]1C[C@@H]2c3cc(NC(=O)Nc4ccc(OC)cc4)ccc3O[C@@H]2[C@@H](CO)O1,.,.,.,.,-3,.
C[C@@H]1CN([C@H](C)CO)S(=O)(=O)c2ccc(Br)cc2O[C@@H]1CN(C)CC1CC1,.,.,.,.,-1,.
COC(=O)C1=C(O)/C(=C\c2ccc(CNS(=O)(=O)c3ccc(Cl)cc3)o2)N=C1C,22*,14,29,34,26,-5
COC(=O)C1CN(Cc2ccc(C)cc2)CCS(=O)(=O)N1Cc1cn(Cc2ccc(F)cc2)nn1 (configuration not stated),60*,.,-2,.,.,-3
COc1ccccc1NCC(=O)N/N=C/c1c(O)ccc2ccccc12,18*,-1,17,27,6,0
CCc1cccc(NC(=O)Nc2cccs2)c1,17*,0,-1,3,-11,4
Cc1cccc(C)c1OCc1nc2ccccc2[nH]1,-7,-9,6,2,-10,.
CSCc1cc(N2CCCC2)nc(-c2ccccc2)n1,19*,-1,1,-3,-17,4
C[C@@H]1CCCCO[C@@H](CN(C)C(=O)NC2CCCCC2)[C@@H](C)CN([C@@H](C)CO)C(=O)c2cc(NC(=O)Nc3ccc4c(c3)OCO4)ccc2O1,.,.,.,.,-11,.
Nn1c(SCC(=O)Nc2ccc(S(=O)(=O)N3CCCC3)cc2)nnc1C(F)(F)F,17*,-4,-3,-2,-8,-6
Cc1cc(/C([O-])=C(/C(=S)Nc2ccc(F)cc2)[n+]2ccccc2)c(C)n1Cc1ccccc1Cl,22*,-2,7,12,2,-2
CO[C@H]1CN(C)C(=O)c2cc(NC(=O)c3ccccc3)ccc2OC[C@H](C)N(CC2CC2)C[C@@H]1C,.,.,.,.,-7,.
CNC(=S)N/N=C/c1cn(CCOc2cccc(OC)c2)c2ccccc12,22*,5,2,4,-2,7
NS(=O)(=O)c1ccc(N/N=C/c2ccc(C(=O)O)cc2)c([N+](=O)[O-])c1,-7,1,1,2,2,.
C[C@@H]1CCCCO[C@H](CN(C)Cc2ccc(C(=O)O)cc2)[C@H](C)CN([C@H](C)CO)C(=O)c2cc(NS(=O)(=O)c3cn(C)cn3)ccc2O1,.,.,.,.,7,.
C/C(=N\NC(=O)c1ccc([N+](=O)[O-])cc1)c1cc2ccccc2oc1=O,17*,6,9,6,.,7
COc1ccc(/C=N/Nc2nc(=O)[nH]nc2C)cc1[N+](=O)[O-],6,10,5,3,.,.
SMILES,SIAE inh,TCR-CD3 inh,ABHD4 inh,HTRA1 inh,ARNT-TACC3 inh,SIAE confirm
COc1ccc(NC(=O)Nc2ccc(F)cc2F)cc1,2,5,2,6,-2,.
COc1ccc(NC(=O)N(C)C[C@@H]2OCCCC[C@H](C)Oc3ccc(NC(=O)Nc4c(C)noc4C)cc3C(=O)N([C@@H](C)CO)C[C@H]2C)cc1,.,.,.,.,-1,.
O=C(NCC[C@@H]1CC[C@H](NC(=O)C2CCC2)[C@H](CO)O1)c1ccc(F)cc1,.,.,.,.,5,.
CCN(CC)S(=O)(=O)c1ccc(C(=O)NCCSc2c[nH]c3ccccc23)cc1,19*,-1,-8,-11,-1,0
Cc1ccc(-n2c(SCc3cc(=O)n4ccsc4n3)nnc2-c2cccnc2)c(C)c1,17*,6,0,8,6,-3
CS(=O)(=O)N(Cc1ccc(Cl)cc1)c1ccc(C(=O)NCC2CCCO2)cc1 (configuration not stated),-4,-11,1,2,1,.
COCc1cc(N2CCNC[C@@H]2C)ccc1N1CCN(Cc2ccccc2)[C@H](C)C1,17*,-8,9,.,.,4
C[C@H](CO)N1C[C@H](C)[C@@H](CN(C)S(=O)(=O)c2ccc(F)cc2)Oc2ncc(-c3ccncc3)cc2C1=O,.,.,.,.,-2,.
CC(=O)Nc1ccc(S(=O)(=O)Nc2cccc(-n3cnnn3)c2)cc1,2,7,0,2,-6,.
CC(Sc1nnc(NCc2ccccc2)s1)C(=O)Nc1ccc2c(c1)C(=O)c1ccccc1C2=O (configuration not stated),18*,-7,22,-1,14,-28
NC(=O)[C@@H]1CCCN1C(=O)[C@@H](Cc1ccccc1)NC(=O)[C@H]1O[C@@H](n2ccc(=O)[nH]c2=O)[C@H](O)[C@@H]1O,49*,6,-2,.,.,41*
O=C(O)c1cc(NC(=O)c2ccc([N+](=O)[O-])cc2)cc(NC(=O)c2ccc([N+](=O)[O-])cc2)c1,2,5,16,-2,1,.
C[C@@H]1CN([C@@H](C)CO)C(=O)Cc2cc(NS(C)(=O)=O)ccc2O[C@@H]1CN(C)Cc1ccccc1,.,.,.,.,0,.
C/C=C/c1ccc2c(c1)O[C@@H](CN(C)CC1CCCCC1)[C@@H](C)CN([C@@H](C)CO)S2(=O)=O,.,.,.,.,11,.
C[C@H](CO)N1C[C@H](C)[C@H](CN(C)C(=O)c2ccc3c(c2)OCO3)Oc2cc(-c3ccncc3)ccc2S1(=O)=O,.,.,.,.,9,.
C[C@H]1CN([C@@H](C)CO)C(=O)c2cc(NC(=O)CCN3CCOCC3)ccc2O[C@H]1CN(C)C,.,.,.,.,-3,.
CC(=O)N1CCC2(CC1)C/C(=N\NC(=S)Nc1ccccc1C)c1cc(O)ccc1O2,18*,4,15,10,6,7
CCOc1cc(N2CCOCC2)c(OCC)cc1NC(=O)CN1C(=O)NC(C)(c2ccc(OC)cc2)C1=O (configuration not stated),18*,-2,-3,5,.,3
Cc1cccc(Cc2ncc(C(F)(F)F)cc2Cl)c1,19*,4,-1,-2,-11,7
C[C@@H]1CN([C@@H](C)CO)C(=O)c2cccc(NC(=O)C3CC3)c2O[C@@H]1CN(C)S(=O)(=O)c1cccs1,.,.,.,.,-3,.

# High-throughput results deposited in PubChem BioAssay by several laboratories.
